{"source": "ChEMBL document CHEMBL1133997", "about": "“2,2-Dimethyl-4,5-diaryl-3(2H)furanone derivatives as selective cyclo-oxygenase-2 inhibitors” (Bioorg Med Chem Lett, 2001)", "key": {"[1]": {"molecular_target": "T1, Prostaglandin G/H synthase 2 (Mus musculus, UniProt Q05769)", "T1 sequence (Q05769 whole entry)": "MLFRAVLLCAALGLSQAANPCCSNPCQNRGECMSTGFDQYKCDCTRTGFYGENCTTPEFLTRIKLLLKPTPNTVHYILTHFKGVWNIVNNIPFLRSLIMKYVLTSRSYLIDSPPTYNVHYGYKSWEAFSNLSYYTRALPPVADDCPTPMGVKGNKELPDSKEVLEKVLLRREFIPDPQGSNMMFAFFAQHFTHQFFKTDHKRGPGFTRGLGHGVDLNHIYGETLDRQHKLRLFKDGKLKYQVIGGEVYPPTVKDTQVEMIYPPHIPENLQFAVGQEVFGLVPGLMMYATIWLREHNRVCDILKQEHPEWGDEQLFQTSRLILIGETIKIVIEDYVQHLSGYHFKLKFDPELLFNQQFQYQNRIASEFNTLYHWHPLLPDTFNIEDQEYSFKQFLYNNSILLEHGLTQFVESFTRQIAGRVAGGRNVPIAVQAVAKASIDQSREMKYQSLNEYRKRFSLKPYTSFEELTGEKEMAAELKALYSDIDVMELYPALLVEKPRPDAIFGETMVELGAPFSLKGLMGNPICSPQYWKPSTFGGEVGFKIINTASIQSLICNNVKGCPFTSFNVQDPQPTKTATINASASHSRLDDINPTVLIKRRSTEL", "test": "Ability to inhibit Prostaglandin G/H synthase 2 by using freshly harvested mouse peritoneal macrophages"}, "[2]": {"molecular_target": "T2, Prostaglandin G/H synthase 1 (Mus musculus, UniProt P22437)", "T2 sequence (P22437 whole entry)": "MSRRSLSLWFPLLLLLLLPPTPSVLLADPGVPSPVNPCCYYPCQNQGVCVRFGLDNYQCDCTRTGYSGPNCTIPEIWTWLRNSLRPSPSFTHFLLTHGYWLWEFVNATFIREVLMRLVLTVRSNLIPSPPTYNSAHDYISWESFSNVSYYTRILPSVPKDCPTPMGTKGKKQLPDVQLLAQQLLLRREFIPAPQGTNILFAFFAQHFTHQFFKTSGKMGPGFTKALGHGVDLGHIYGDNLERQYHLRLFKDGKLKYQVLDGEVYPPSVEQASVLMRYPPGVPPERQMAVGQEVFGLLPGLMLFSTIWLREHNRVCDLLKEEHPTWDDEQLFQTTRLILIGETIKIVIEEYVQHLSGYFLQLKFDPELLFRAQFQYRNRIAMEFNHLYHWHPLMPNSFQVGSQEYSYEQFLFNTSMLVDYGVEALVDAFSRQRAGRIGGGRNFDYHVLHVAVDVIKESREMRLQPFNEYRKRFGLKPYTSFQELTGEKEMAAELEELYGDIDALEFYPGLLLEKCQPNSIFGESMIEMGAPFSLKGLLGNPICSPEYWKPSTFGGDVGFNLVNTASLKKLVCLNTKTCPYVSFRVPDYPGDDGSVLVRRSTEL", "test": "Ability to inhibit Prostaglandin G/H synthase 1 by using freshly harvested mouse peritoneal macrophages"}, "Rattus norvegicus [3]": {"system": "Rattus norvegicus", "test": "In vivo inhibitory activity against carrageenan induced paw edema in Sprague-Darley rats after oral administration of the compound", "format": "functional", "outline": "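Sprague–Darley rats were given compound orally at 3 mg/kg body weight. Read-out was percent inhibition of paw edema, using five animals per group.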"}, "Rattus norvegicus [4]": {"organism": "Rattus norvegicus", "test": "Effective dose required for the inhibition of adjuvant arthritis in Sprague-Darley rats", "format": "functional", "outline": "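Adjuvant-induced arthritis in Sprague–Darley rats, with compound dosed daily (mg/kg/day).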"}}, "data": [{"smiles": "Cc1ccccc1C1=C(c2ccc(S(C)(=O)=O)cc2)OC(C)(C)C1=O", "values": [{"measurement": "IC50", "setting": "[1]", "value": 842, "unit": "nM"}, {"measurement": "IC50", "setting": "[2]", "value": 56100, "unit": "nM"}]}, {"smiles": "CC1(C)OC(c2ccc(S(C)(=O)=O)cc2)=C(c2cccc(Cl)c2)C1=O", "values": [{"measurement": "Inhibition", "setting": "Rattus norvegicus [3]", "value": 32, "unit": "%"}]}, {"smiles": "CC1(C)OC(c2ccc(S(C)(=O)=O)cc2)=C(c2ccccc2)C1=O", "values": [{"measurement": "IC50", "setting": "[1]", "value": 146, "unit": "nM"}, {"measurement": "IC50", "setting": "[2]", "value": 8760, "unit": "nM"}]}, {"smiles": "CC1(C)OC(c2ccc(S(C)(=O)=O)cc2)=C(c2cccc(F)c2)C1=O", "values": [{"measurement": "ED50", "setting": "Rattus norvegicus [4]", "value": 0.08, "unit": "mg/kg/day"}]}, {"smiles": "CC1(C)OC(c2ccc(S(C)(=O)=O)cc2)=C(c2cc(F)cc(F)c2)C1=O", "values": [{"measurement": "IC50", "setting": "[1]", "value": 79.3, "unit": "nM"}, {"measurement": "ED50", "setting": "Rattus norvegicus [4]", "value": 0.03, "unit": "mg/kg/day"}]}, {"smiles": "CC1(C)OC(c2ccc(S(C)(=O)=O)cc2)=C(c2cccc(C(F)(F)F)c2)C1=O", "values": [{"measurement": "IC50", "setting": "[1]", "value": 122, "unit": "nM"}, {"measurement": "IC50", "setting": "[2]", "value": 7310, "unit": "nM"}, {"measurement": "ED50", "setting": "Rattus norvegicus [4]", "value": 0.06, "unit": "mg/kg/day"}]}, {"smiles": "Cc1ccc(-c2cc(C(F)(F)F)nn2-c2ccc(S(N)(=O)=O)cc2)cc1", "note": "[CELECOXIB]", "values": [{"measurement": "ED50", "setting": "Rattus norvegicus [4]", "value": 0.2, "unit": "mg/kg/day"}, {"measurement": "Inhibition", "setting": "Rattus norvegicus [3]", "value": 31, "unit": "%"}]}, {"smiles": "CS(=O)(=O)c1ccc(C2=C(c3ccccc3)C(=O)OC2)cc1", "note": "[ROFECOXIB]", "values": [{"measurement": "IC50", "setting": "[1]", "value": 191, "unit": "nM"}]}]}
